# An excerpt weighted towards active compounds, which were near 3.3% of everything screened.
# Xi reactivation – reactivates the inactive X chromosome in mouse fibroblasts; XiGFP mouse fibroblasts, % GFP-positive cells imaging, 3 d; cells co-treated with 5-aza-dC sensitizer; scaled so ellipticine positive control = 100%; activation, % at 7.58 µM; hit rate 0.055% among 360,000; AID 743238;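 active = mean normalized replicate activation at least 10% and every replicate at or above 10%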;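 note: 0% = median of on-plate neutral control wells and 100% = ellipticine 6 µM median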
#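 System: 68-5-11 XiGFP fibroblast line | Buffer or medium: DMEM containing 5-aza-dC | Compound: Single point | Times: Compounds 3 days, fix/stain 15 min at room temperature | Benchmarks: Positive control ellipticine, 6 µM final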
# E-selectin induc – E-selectin induction on HUVECs; P16581; HUVEC E-selectin immunofluorescence imaging; normalized: neutral wells 0, TNF-alpha wells 100; activation, % at 7.58 µM; hit rate 0.37% among 260,000;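 active = mean E-selectin-positive cell signal at least 10% of the positive control, reached in at least 60% of replicates, without over 20% cell loss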
# Target sequence (P16581 whole entry, looked up): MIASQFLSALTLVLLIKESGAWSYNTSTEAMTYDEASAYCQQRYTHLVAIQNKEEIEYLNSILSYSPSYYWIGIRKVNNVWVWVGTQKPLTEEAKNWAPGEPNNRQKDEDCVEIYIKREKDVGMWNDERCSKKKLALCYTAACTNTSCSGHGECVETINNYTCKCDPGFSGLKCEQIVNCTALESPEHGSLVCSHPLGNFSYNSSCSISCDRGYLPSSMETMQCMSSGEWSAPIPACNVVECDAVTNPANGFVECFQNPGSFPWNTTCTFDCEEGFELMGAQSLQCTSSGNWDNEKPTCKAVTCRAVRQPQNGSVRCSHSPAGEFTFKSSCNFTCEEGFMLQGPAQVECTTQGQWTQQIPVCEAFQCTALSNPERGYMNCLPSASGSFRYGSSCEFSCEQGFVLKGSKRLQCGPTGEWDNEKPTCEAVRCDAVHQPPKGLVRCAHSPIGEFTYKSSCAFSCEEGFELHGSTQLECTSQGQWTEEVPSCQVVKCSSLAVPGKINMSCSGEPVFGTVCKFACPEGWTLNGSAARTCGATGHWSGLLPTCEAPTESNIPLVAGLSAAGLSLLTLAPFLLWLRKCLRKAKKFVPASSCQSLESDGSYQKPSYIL
#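 Test system: HUVEC; input: 3,000 HUVEC/well; measured by: immunofluorescence imaging; read-out: % PE-positive cells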
# Statin myotox sup – suppression of simvastatin myotoxicity | C2C12 myotubes + simvastatin, ATP luminescence, 48 h; scaled: DMSO 0, geranylgeraniol control 100 | rescue of ATP level, % at 7.49 µM | hit rate 0.78% among 330,000;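 active = mean ATP rescue above about 67%, or every replicate alone reaching that limit, limit read from the data, passing the limit was not always enough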;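 note: myotubes were challenged with 10 µM simvastatin during compound exposure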
# DENV2 CPE – DENV2-induced cell death inhibition. DENV2-infected cells, cytopathic effect rescue, plate reader. CPE inhibition, % at 9.99 µM. hit rate 1.7% among 350,000. AID 651640; in the data active = CPE inhibition above about 20%, passing the limit was not always enough; tested in BHK-21 cells;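 note: 0% = median of neutral control wells and 100% = median of positive control wells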
# PglD DTNB – blocks C. jejuni PglD acetyltransferase activity; hit rate 0.098% among 360,000; inhibition, % at 12.5 µM; purified PglD enzyme, DTNB colorimetric CoA detection; AID 602405; in the data active = inhibition above about 16%, passing the limit was not always enough
# FGF22 binding – shifts melting point of recombinant human FGF22. Q9HCT0. recombinant FGF22 thermal shift, SYPRO orange fluorescence; percent of sucrose octasulfate shift, DMSO zero. activity (Tm shift, normalised), % at 9.99 µM. hit rate 1.5% among 340,000;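 active = mean Tm shift, scaled 0 neutral to 100 positive control, at about 1.3% or above, every replicate too, limit read from the data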
# An asterisk follows results filed as active; nt = not tested or not shown; ! = not active in a repeat.
SMILES,Xi reactivation,E-selectin induc,Statin myotox sup,DENV2 CPE,PglD DTNB,FGF22 binding
O=S(=O)(c1cccc2nsnc12)N1CCNCC1,0,0,14,6,1,0
OC(CSc1nc(-c2ccccc2)c(-c2ccccc2)o1)CC(O)c1ccccc1 (stereo not given),nt,nt,nt,30*,-1,1
COCC(C)NS(=O)(=O)c1ccc(C)cc1 (stereo not given),nt,nt,141*,nt,-4,nt
CC(OC(=O)c1cccc(Cl)c1)C(=O)NC1CCCCC1C (stereo not given),0,0,-2,6,-7,0
CC(C)C(=O)Nc1ccc2c(c1)C(=O)N(C)[C@@H]1CC[C@H](CC(=O)NCc3cccc(F)c3)O[C@H]1CO2,0,0,-3,7,1,0
C[C@@H]1CN([C@@H](C)CO)C(=O)c2cc(NC(=O)c3ccccc3)ccc2O[C@@H](C)CCCCO[C@@H]1CN(C)C(=O)c1ccccc1,0,nt,nt,-3,-4,0
CC(=O)C1=C(C)N(Cc2ccc(Cl)cc2)C(=S)NC1c1ccccc1 (stereo not given),0,1,nt,15,nt,0
O=S(=O)(c1ccccc1)N1CC2(C1)[C@H](c1ccccc1)[C@H](CO)N2CCC(F)(F)F,0,0,nt,-16,nt,0
COc1cc(CN2CCN(c3cccc(C)c3C)CC2)cc([N+](=O)[O-])c1O,0,nt,nt,1,nt,43*
COc1cc(/C=C/C(=O)OCC(=O)Nc2ccc(Cl)cn2)ccc1O,0,47*,0,-6,5,0
Cc1ccc(-c2ccc(CN3C(C(C)C)C(=O)N(Cc4cn(Cc5ccco5)nn4)CCS3(=O)=O)cc2)cc1 (stereo not given),0,nt,3,28*,2,0
CCNC(=O)C[C@@H]1C=C[C@H](NS(=O)(=O)c2ccc(F)cc2)[C@H](CO)O1,0,0,-1,2,0,0
C[C@@H]1CCCCO[C@H](CN(C)Cc2ccc(C(F)(F)F)cc2)[C@H](C)CN([C@@H](C)CO)C(=O)c2cc(NC(=O)c3ccncc3)ccc2O1,0,0,76*,-4,-2,0
O=C(CCNC(=O)C1CCN(S(=O)(=O)c2ccc(F)cc2)CC1)NCc1cccnc1,0,nt,0,-2,-3,0
C/C=C/c1ccc2c(c1)O[C@@H](CN(C)C(=O)CN(C)C)[C@H](C)CN([C@@H](C)CO)S2(=O)=O,-1,0,2,0,0,0
COc1ccccc1S(=O)(=O)N[C@H]1C=C[C@H](CC(=O)NCc2cccc(F)c2)O[C@H]1CO,0,0,-1,28*,-5,0
Cc1ccccc1C1NC(=S)NC2=C1C(=O)CC(C)(C)C2 (stereo not given),0,0,nt,-3,nt,43*
CCC(CO)[n+]1c(C)cc(/C=C2\Sc3ccccc3N2Cc2ccccc2)cc1C (stereo not given),103*,nt,nt,nt,3,0
C[C@@H]1CN([C@H](C)CO)C(=O)Cc2cc(NS(=O)(=O)c3ccc(Cl)cc3)ccc2O[C@H]1CN(C)C(=O)NC1CCCCC1,-1,3,-9,37*,2,0
CO[C@@H]1CN(C)C(=O)c2cc(NC(=O)c3ccc4c(c3)OCO4)ccc2OC[C@@H](C)N(CCC(F)(F)F)C[C@@H]1C,0,0,14,36*,-2,0
CC(C)(C)c1ccc(C(=O)O/N=C(\N)c2ccccc2)cc1,0,0,-4,-5,-3,0
Cc1ccc(CNCc2cc(Cl)ccc2O)cc1,0,0,1,88*,4,0
CN(C(=O)CCOc1ccccc1)c1c(N)n(Cc2ccccc2)c(=O)[nH]c1=O,0,nt,13,-3,5,0
CC1=CN2C(=NC(=O)CC2(C)C(=O)N(CC(=O)NC2CCCC2)Cc2ccccc2)C=C1 (stereo not given),0,0,-1,0,-2,0
CNC[C@@H]1OCc2ccccc2-c2c(n(C)c3ccccc23)C(=O)N([C@H](C)CO)C[C@@H]1C,0,0,-12,33*!,2,0
SMILES,Xi reactivation,E-selectin induc,Statin myotox sup,DENV2 CPE,PglD DTNB,FGF22 binding
O=C(Nc1cc([N+](=O)[O-])ccc1O)c1ccc2c(c1)C(=O)N(Cc1ccco1)C2=O,0,0,nt,26*,7,0
C[C@H](CO)N1C[C@H](C)[C@@H](CN(C)S(=O)(=O)c2cccc(F)c2)OCc2cn(nn2)CCCC1=O,0,nt,5,55*!,4,0
O=c1[nH]c(=S)c2[nH]c(=S)n(-c3ccccc3)c2[nH]1,1,0,99*,nt,-2,0
COc1ccccc1S(=O)(=O)N[C@@H]1CC[C@@H](CCNC(=O)C2CC2)O[C@H]1CO,0,0,2,2,3,0
CN1CCN(/N=C/c2ccc(OCc3ccccc3)cc2)CC1,0,2,3,23*,-2,0
O=C(Nc1ccc(Cl)cn1)C1C(c2ccccc2)C1(Cl)Cl (stereo not given),0,nt,13,9,1,44*
O=C(NNC(=O)C12CC3CC(CC(C3)C1)C2)c1cccc([N+](=O)[O-])c1,1,nt,1,20*,-6,0
CCN1[C@@H]2Cn3c(ccc(-c4ccccc4F)c3=O)[C@H]1[C@@H](C(=O)N1CCCCC1)[C@@H]2CO,0,0,-9,12,6,0
COc1ccc(S(=O)(=O)N(C)C[C@@H]2Oc3c(NC(=O)c4ccncc4)cccc3C(=O)N([C@@H](C)CO)C[C@H]2C)cc1,0,-9,-20,-5,-1,0
COC(=O)CCC(=O)OC1(C)C(=O)C2=CN(Cc3ccccc3)C(c3ccc(OC)cc3)=CC2=C(Br)C1=O (stereo not given),0,6,12,-1,10,0
CCOc1ccc(OCCCCN(C)C)cc1,nt,nt,90*,nt,1,nt
O=C(Cc1ccc(Cl)cc1)OCc1nnc(-c2ccccc2)o1,0,nt,0,17,-5,0
Cc1oc(/N=C/c2ccccc2)c(C#N)c1C,0,nt,-2,22*,0,nt
C/C(N)=C(/C#N)C(=O)CSc1nnc(Nc2c(C)cccc2C)s1,0,1,nt,-1,-2,43*
C[C@@H]1CN([C@H](C)CO)C(=O)c2cccc(NS(=O)(=O)c3ccccc3)c2O[C@@H]1CN(C)C(=O)Nc1ccc(F)cc1,0,0,3,34*,-3,0
O=C(CN1CCOCC1)N1CC[C@@H]2[C@H](CO)Nc3ccc(-c4ccccc4)cc3[C@@H]21,0,0,5,18,0,0
C[C@@H]1CN([C@@H](C)CO)C(=O)Cc2cc(NS(C)(=O)=O)ccc2O[C@H]1CN(C)S(=O)(=O)c1ccc(Cl)cc1,0,-8,21,1,-4,0
CCCCn1c(SCc2ccccn2)nc2c1c(=O)n(C)c(=O)n2C,nt,nt,117*,nt,4,nt
